Assay outcomes: PubChem BioAssay, The Scripps Research Institute Molecular Screening Center
M18AAP inhibitor = PfM18AAP enzyme inhibition; recombinant PfM18AAP, H-Glu-NHMec fluorogenic cleavage; inhibition, % at 7.35 µM; 290,000 compounds, 1.2% hits; AID 1822;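 active = inhibition above the campaign mean inhibition over all tested compounds plus 3 SD, cut at about 28% in these data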;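 note: 0% = plate median of test compound wells and 100% = 2 mM ZnCl2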
CTSL1 counter = cathepsin L1 inhibition, PFM18AAP counter-screen; AID 1906; 300,000 compounds, 0.49% hits; inhibition, % at 5.96 µM; recombinant F. hepatica cathepsin L1, Z-Leu-Arg-MCA fluorescence;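 active = inhibition above the mean of all tested compounds plus 3 SD, set per screening campaign, cut at about 17% in these data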;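 note: 0% = plate median of test compound wells and 100% = 1 µM Z-Phe-Ala-diazomethylketone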
IMP-1 inh = blocks Pseudomonas aeruginosa IMP-1 metallo-beta-lactamase | purified IMP-1, nitrocefin hydrolysis, epi-absorbance fluorescence | inhibition, % at 5.6 µM | 290,000 compounds, 0.45% hits | AID 1556;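 active = inhibition above the mean plus 3 SD of all compounds in the same screening run, cut at about 4.5% in these data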;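 note: 0% = IMP-1 with DMSO and 100% = DMSO wells lacking enzyme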
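assay system = purified recombinant IMP-1 metallo-beta-lactamase enzyme | schedule = 15 min preincubation plus 25 min reaction at 25 °C | signal = Epi-absorbance fluorescence, 480 nm excitation, 530 nm emission | read-out basis = percent inhibition from optical density relative to buffer-blank wells | controls = IMP-1 with DMSO as 0%, enzyme-free DMSO as 100%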
VIM-2 inhibitor = inhibitors of Pseudomonas aeruginosa VIM-2 metallo-beta-lactamase; purified VIM-2, nitrocefin hydrolysis, epi-absorbance fluorescence; inhibition, % at 5.6 µM; 290,000 compounds, 0.89% hits; AID 1527;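 active = inhibition above the mean of all tested compounds plus 3 SD, cutoff set per screening run, cut at about 7.5% in these data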;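 note: red hydrolysis product quenches plate fluorescence so inhibitors raise well fluorescence; 0% = enzyme with DMSO and 100% = DMSO without enzyme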
Numbers without * were called inactive; x = no result given. An excerpt weighted towards active compounds, which were near 2.7% of everything screened.

SMILES	M18AAP inhibitor	CTSL1 counter	IMP-1 inh	VIM-2 inhibitor
Cc1nc(N[C@@H](Cc2c[nH]c3ccccc23)C(=O)O)c2oc3ccccc3c2n1	8	5	-1	8.8*
CCCNC(=O)c1cn(CC)c2cc(N3CCN(C)CC3)c(F)cc2c1=O	-3	-3	-5	3
CCC(C)NC(=O)C1CCN(S(=O)(=O)c2cc([N+](=O)[O-])ccc2Cl)CC1 (stereo not given)	-1	2	-3	-3
NC(=O)c1cc([N+](=O)[O-])ccc1N1CCCCC1	-15	-2	-2	0
CC(=O)Nc1ccc(NC(=O)C2CCCN(C(=O)c3ccc(Cl)cc3)C2)cc1 (stereo not given)	-2	-1	-3	-3
COc1ccc(CNC(=O)c2cc3c(=O)[nH]c4ccccc4c3n2C)cc1	-2	3	-3	-3
COc1ccc(NC(=O)N2CCCC(CCC(=O)N(C)CCc3ccccn3)C2)cc1 (stereo not given)	-1	70*	-4	-1
Cc1ccc(NNC(=O)c2c(C)noc2C)cc1Cl	30*	3	-1	-2
O=Cc1cc(N=Nc2ccccc2Cl)ccc1O	1	4	9.7*	-4
CCCCN(CC)CCNC(=O)CCC(=O)Nc1ccc2nc(N3CCN(C)CC3)cc(C)c2c1	4	1	-1	7.8*
Cc1cc(NCc2ccccc2)n2ncc(-c3ccccc3)c2n1	-1	-3	-4	-3
Cc1c(Cl)sn(-c2ccc(Cl)cc2)c1=O	58*	x	-2	-1
CC(=O)Nc1ccc(C(=O)/C=C/c2ccco2)cc1	1	22*	3	1
Cc1nn(Cc2c(F)c(F)c(F)c(F)c2F)c(C)c1NC(=O)c1ccc(COc2ccc(Cl)cc2Cl)o1	-6	17*	-1	-1
Cc1ccc(S(=O)(=O)N(CCC#N)CCN2CCCC2)cc1	-3	78*	-3	0
Cc1cnn(-c2nc(-c3cccs3)cc(C(F)(F)F)n2)c1	-7	9	-1	8.1*
CC(=O)Nc1ccc(NC(=S)NC(=O)C2CC2)cc1	-7	30*	-1	0
O=C(O)CCCN1C(=O)C2C3CC(C2C1=O)C1C(c2ccccc2)c2sc(=O)[nH]c2SC31 (stereo not given)	16	-3	-2	-1
Cn1c(=O)c2ccccc2n2c(CCl)nnc12	-10	28*	-1	0
COCC(C)NC(=O)CSc1nc(-c2ccccc2)c(-c2ccccc2)o1 (stereo not given)	0	-2	-4	-5
NS(=O)(=O)c1ccc(NC(=O)c2cccc(Cl)c2)cc1	4	-3	-3	-2
C=CCn1c(-c2ccoc2C)n[nH]c1=S	3	-4	-6	-4
Cc1onc(-c2ccccc2Cl)c1C(=O)N1CCN(C)CC1	-14	0	-2	-2
Cn1c(N)c(C(=O)COC(=O)c2ccnc3ccccc23)c(=O)n(C)c1=O	-3	2	-5	9.7*
CCc1ccc(NC(=O)CSc2nc(=O)n3cc(C)ccc3n2)cc1	x	9	x	x
SMILES	M18AAP inhibitor	CTSL1 counter	IMP-1 inh	VIM-2 inhibitor
Cc1[nH]c2ccccc2c1/C=N/NC(N)=S	11	92*	-1	-4
CCOC(=O)c1oc2ccccc2c1NC(=O)CCl	19	33*	-2	-1
CCNS(=O)(=O)c1ccc(CCC(=O)N2CCc3ccccc3C2)cc1	10	2	-6	-2
Nc1cc2nsnc2cc1Br	9	114*	-3	-1
O=C(CC(c1ccco1)C1CCCCC1=O)c1ccco1 (stereo not given)	2	64*	0	-2
CN(C)C(CNC(=O)C1CCCN(C(=O)c2ccc(Cl)cc2)C1)c1ccco1 (stereo not given)	4	18*	-4	-2
CN1C(=O)C(O)(CC(=O)c2cccnc2)c2ccccc21 (stereo not given)	-7	1	8.6*	-2
Cc1c(NC(=S)N/N=C/c2ccc([N+](=O)[O-])cc2O)c(=O)n(-c2ccccc2)n1C	2	4	-3	-2
CN(C)S(=O)(=O)c1ccc(C(=O)NCc2nnc(SCC(=O)c3ccccc3)o2)cc1	-2	0	-1	-1
CCOC(=O)c1ccsc1NC(=O)c1ccco1	-6	0	-1	9.1*
CC1=C([N+](=O)[O-])C(c2ccccc2C(F)(F)F)NC(=O)N1C (stereo not given)	6	4	-3	-4
CCOc1nc(Nc2ccc(OC)c(Cl)c2)nc(OCC)n1	5	1	-4	10*
COc1ccc(OCc2nc(N)nc(Nc3ccccc3OC)n2)cc1	-10	2	5.4*	-1
CC(/C=C/C=C/c1ccccc1)=N\NC(=O)c1cccnc1	3	22*	-1	-1
COc1cc(C(=O)Nc2ccccn2)cc(OC)c1OC	2	18*	3	-2
CCOC(=O)C1=C(COC(=O)c2ncc(Cl)c(Cl)c2Cl)NC(=O)NC1C (stereo not given)	x	-2	x	x
O=C(CSc1nnc(NC(=O)c2ccc(F)cc2)s1)NCc1ccco1	2	3	-1	12*
COc1ccc(CCN(C)CC(O)c2ccccc2)cc1OC (stereo not given)	2	1	0	-1
COc1ccc(C(CNC(=O)c2cccc(S(=O)(=O)NCc3ccccc3)c2)N(C)C)cc1 (stereo not given)	-1	-2	-5	-3
CN(C)S(=O)(=O)c1cccc(NC(=O)COC(=O)c2c[nH]c(=O)[nH]c2=O)c1	1	-3	-3	-7
CC(C(=O)NNS(=O)(=O)c1cccc(C(F)(F)F)c1)n1nnc(N2CCOCC2)n1 (stereo not given)	3	59*	-3	-4
COc1ccccc1N1CCN(C(=O)c2cc3c(=O)n4cccc(C)c4nc3s2)CC1	4	2	0	10*
Cc1ccc(Cn2c(=O)c3ccccc3n3nc(C)cc23)cc1	1	-4	-3	-1
COC(=O)c1c(C(=O)OC)c(-c2cccc(F)c2)n2c1CS(=O)(=O)C2	-8	2	-2	0
Cc1ccc(S(=O)(=O)/N=C2/C=C(Sc3ncn[nH]3)C(=O)c3ccccc32)cc1	51*	107*	-3	3
SMILES	M18AAP inhibitor	CTSL1 counter	IMP-1 inh	VIM-2 inhibitor
O=C(NC1CCCCC1)Oc1cc2oc(=O)sc2cc1Br	31*	-1	-4	-1
C#CCOCCOCCOCCNc1nc(N2CCN(C(=O)C([C@@H](C)CC)n3cc(C(N)COC(=O)C(F)(F)F)nn3)CC2)nc(N2CCN(C(=O)[C@H](CCCCN)n3cc(C(N)[C@H](C)CC)nn3)CC2)n1 (stereo not given in full)	x	31*	x	x
Nc1nc(-c2ccc3c(c2)CCCC3)c(CC(=O)O)s1	-7	x	1	3
O=C(O)c1cccc(NC2=C(N3CCOCC3)C(=O)c3ccccc3C2=O)c1	13	50*	0	6
C=CCOc1ccccc1C(=O)/C=C1/C(=O)Nc2ccccc21	31*	4	-4	-2
CSc1ccc(S(=O)(=O)Nc2ccc(S(=O)(=O)Nc3ccc(C)cc3)cc2)cc1	-8	2	-1	-3
COC(=O)c1cc(OC)c(OC)cc1NC(=O)c1ccco1	-5	2	-3	8.9*
